Laboratory results from ChEMBL document CHEMBL4765235, “Discovery of N-[Bis(4-methoxyphenyl)methyl]-4-hydroxy-2-(pyridazin-3-yl)pyrimidine-5-carboxamide (MK-8617), an Orally Active Pan-Inhibitor of Hypoxia-Inducible Factor Prolyl Hydroxylase 1-3 (HIF PHD1-3) for the Treatment of Anemia” (J Med Chem, 2016).
Calls of active or inactive are those of the source. The rule behind the calls is not given here.

Columns and labels:
[1] = In vivo inhibition of HIF-PHD2 in C57BL/6 mouse assessed as serum erythropoietin level at 1.5 mg/kg, iv measured after 4 hrs; assay type: functional
Method in brief: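 Mouse pharmacodynamic EPO assay (MoPED). Compound dosed iv; serum EPO measured 4 hr after dosing and reported in pg/mL. Minimum effective dose is the lowest dose giving EPO elevation.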

[2] = Cmax in rat at 2 mg/kg, po or 1 mg/kg, iv; assay type: ADME, organism-based; set-up: dose 2 mg/kg; settings: in vivo
[3] = Volume of distribution at steady state in rat at 2 mg/kg, po or 1 mg/kg, iv; assay type: ADME, organism-based; settings: in vivo, read-out: Vdss
[4] = Half life in rat at 2 mg/kg, po or 1 mg/kg, iv; assay type: ADME, organism-based; settings: in vivo
[5] = Protein binding in rat plasma assessed as unbound fraction at 2 mg/kg, po or 1 mg/kg, iv; assay type: ADME, organism-based; settings: read-out: PPB
[6] = Volume of distribution at steady state in dog at 1 mg/kg, po or 0.5 mg/kg, iv; assay type: ADME, organism-based, Canis lupus familiaris; settings: in vivo, read-out: Vdss
Method in brief: (§1)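 Dog and rhesus monkey dosed 1 mg/kg po and 0.5 mg/kg iv. The iv vehicle was PEG200:12%HPCD:water (30:12:58 v/v/v); the po vehicle was Imwitor:Tween (1:1 w/w). Clearance was measured in plasma. Protein binding was measured in 100% serum.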

[7] = Protein binding in dog plasma assessed as unbound fraction at 1 mg/kg, po or 0.5 mg/kg, iv; assay type: ADME, organism-based, Canis lupus familiaris; settings: read-out: PPB
[8] = Protein binding in rhesus monkey plasma assessed as unbound fraction at 1 mg/kg, po or 0.5 mg/kg, iv; assay type: ADME, organism-based, Macaca mulatta; settings: read-out: PPB
Prolyl hydroxylase EGLN3 = Prolyl hydroxylase EGLN3 (Homo sapiens, UniProt Q9H6Z9); test: Inhibition of FLAG-tagged full-length HIF-PHD3 (unknown origin) expressed in baculovirus infected Sf9 cells using 2-oxoglutarate and HIF1alpha biotinyl-DLDLEMLAPYIPMDDDFQL as peptide substrates preincubated for 30 mins followed by substrate addition and measured after 2 hrs by LANCE assay
Cytochrome P450 2C9 = Cytochrome P450 2C9 (Homo sapiens, UniProt P11712); test: Inhibition of CYP2C9 (unknown origin); assay type: ADME
Cytochrome P450 2C19 = Cytochrome P450 2C19 (Homo sapiens, UniProt P33261); test: Inhibition of CYP2C19 (unknown origin); assay type: ADME
Cytochrome P450 2D6 = Cytochrome P450 2D6 (Homo sapiens, UniProt P10635); test: Inhibition of CYP2D6 (unknown origin); assay type: ADME
Cytochrome P450 2C8 = target: T1, Cytochrome P450 2C8 (Homo sapiens, UniProt P10632); test: Reversible inhibition of CYP2C8 (unknown origin); assay type: ADME
T1 sequence (P10632 whole entry): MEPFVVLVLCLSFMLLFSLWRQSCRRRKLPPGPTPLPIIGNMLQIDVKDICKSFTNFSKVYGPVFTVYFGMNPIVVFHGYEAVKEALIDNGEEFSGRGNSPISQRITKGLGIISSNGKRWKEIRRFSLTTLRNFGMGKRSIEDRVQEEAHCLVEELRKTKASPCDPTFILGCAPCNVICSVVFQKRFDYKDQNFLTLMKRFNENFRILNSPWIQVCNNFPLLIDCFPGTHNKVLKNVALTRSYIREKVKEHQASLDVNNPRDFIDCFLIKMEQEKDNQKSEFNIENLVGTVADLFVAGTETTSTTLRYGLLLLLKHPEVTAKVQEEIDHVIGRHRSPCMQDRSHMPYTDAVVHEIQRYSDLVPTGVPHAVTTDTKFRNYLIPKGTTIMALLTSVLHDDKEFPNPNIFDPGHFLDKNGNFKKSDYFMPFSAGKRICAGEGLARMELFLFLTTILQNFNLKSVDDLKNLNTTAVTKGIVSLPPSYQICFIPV

[9] = Drug metabolism in monkey liver microsomes assessed as O-demethylated metabolite formation; assay type: ADME, Macaca mulatta, Microsome; settings: rhesus monkey
[10] = Oral bioavailability in C57BL/6J mouse at 1 mg/kg; assay type: ADME, organism-based; settings: in vivo
Method in brief: (§2)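 C57BL/6J mice dosed 1 mg/kg po and 0.5 mg/kg iv, both in DMSO:PEG400:water (5:40:55, v/v/v).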

[11] = Cmax in C57BL/6J mouse at 1 mg/kg, po or 0.5 mg/kg, iv; assay type: ADME, organism-based; set-up: dose 1 mg/kg; settings: in vivo
Method in brief: (§3)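 Single-dose PK at 1 mg/kg po and 0.5 mg/kg iv. Mouse clearance is from blood; dog and rhesus clearance is from plasma. Mouse vehicle, both routes: DMSO:PEG400:water (5:40:55, v/v/v). Dog and monkey iv vehicle: PEG200:12%HPCD:water (30:12:58 v/v/v). Dog and monkey po vehicle: Imwitor:Tween (1:1 w/w).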

[12] = Blood clearance in C57BL/6J mouse at 1 mg/kg, po or 0.5 mg/kg, iv; assay type: ADME, organism-based; settings: whole blood; method in brief: as §3
[13] = Volume of distribution at steady state in C57BL/6J mouse at 1 mg/kg, po or 0.5 mg/kg, iv; assay type: ADME, organism-based; settings: in vivo, read-out: Vdss; method in brief: as §2
[14] = Half life in C57BL/6J mouse at 1 mg/kg, po or 0.5 mg/kg, iv; assay type: ADME, organism-based; settings: in vivo; method in brief: as §3
[15] = Plasma clearance in rat at 2 mg/kg, po or 1 mg/kg, iv; assay type: ADME, organism-based
[16] = Plasma clearance in dog at 1 mg/kg, po or 0.5 mg/kg, iv; assay type: ADME, organism-based, Canis lupus familiaris; method in brief: as §1
[17] = Drug recovery in fasted bile-duct cannulated Sprague-Dawley rat bile at 5 mg/kg, po using [3H]-labeled compound measured after 48 hrs; assay type: ADME, organism-based; settings: in vivo
[18] = Drug recovery in fasted bile-duct cannulated Sprague-Dawley rat feces at 5 mg/kg, po using [3H]-labeled compound measured after 48 hrs; assay type: ADME, organism-based; settings: in vivo
[19] = Drug recovery in fasted bile-duct cannulated Sprague-Dawley rat bile assessed as metabolically unchanged parent compound at 5 mg/kg, po using [3H]-labeled compound measured after 48 hrs; assay type: ADME, organism-based; settings: in vivo
[20] = Cmax in Sprague-Dawley rat at 1.5 mg/kg, po administered as single dose measured at 6 hrs; assay type: ADME, organism-based; set-up: route oral, time 6 hrs, dose 1.5 mg/kg; settings: in vivo
[21] = Cmax in Sprague-Dawley rat at 15 mg/kg, po administered as single dose measured at 6 hrs; assay type: ADME, organism-based; set-up: route oral, time 6 hrs, dose 15 mg/kg; settings: in vivo
[22] = Toxicity in Sprague-Dawley rat assessed as change in hemoglobin levels at 1.5 mg/kg, po QD administered for 4 weeks and measured post last dose; assay type: organism-based; settings: in vivo, 672 h
[23] = Drug metabolism in fasted bile-duct cannulated Sprague-Dawley rat urine assessed as oxidation of parent compound causing metabolite formation at 5 mg/kg, po using [3H]-labeled compound measured after 48 hrs; assay type: ADME, organism-based; settings: in vivo
[24] = Drug metabolism in fasted bile-duct cannulated Sprague-Dawley rat bile assessed as oxidation of parent compound causing metabolite formation at 5 mg/kg, po using [3H]-labeled compound measured after 48 hrs; assay type: ADME, organism-based; settings: in vivo
Mus musculus = species on record: Mus musculus; settings: C57BL/6, dose 5-15 mg/kg, time 2.0 day
[25] = target: Hypoxia-inducible factor 1-alpha inhibitor (Homo sapiens) (UniProt Q9NWT6); test: Inhibition of FIH (unknown origin) using 2-oxoglutarate and biotinyl-SMDESGLPQLTSYDAEVNAPIQGSRNLLQGEELLR CAD peptide as substrate preincubated for 10 mins followed by substrate addition and measured after 1 hr by RapidFire Mass spectrometry

Cytochrome P450 2D6, sequence (P10635 whole entry): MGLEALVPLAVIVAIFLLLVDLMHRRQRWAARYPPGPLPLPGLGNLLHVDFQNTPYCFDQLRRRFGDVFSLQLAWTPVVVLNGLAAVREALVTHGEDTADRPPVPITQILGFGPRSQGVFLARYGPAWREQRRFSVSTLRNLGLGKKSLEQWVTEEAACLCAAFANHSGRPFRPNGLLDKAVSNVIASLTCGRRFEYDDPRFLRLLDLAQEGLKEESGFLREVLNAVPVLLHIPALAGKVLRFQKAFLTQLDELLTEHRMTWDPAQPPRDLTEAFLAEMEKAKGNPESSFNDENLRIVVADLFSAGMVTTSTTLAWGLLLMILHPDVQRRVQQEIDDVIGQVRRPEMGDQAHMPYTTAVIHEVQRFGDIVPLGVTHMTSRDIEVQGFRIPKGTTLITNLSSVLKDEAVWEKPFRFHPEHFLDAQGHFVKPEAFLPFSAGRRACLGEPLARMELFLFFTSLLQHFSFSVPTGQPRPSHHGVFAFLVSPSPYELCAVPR
Cytochrome P450 2C9, sequence (P11712 whole entry): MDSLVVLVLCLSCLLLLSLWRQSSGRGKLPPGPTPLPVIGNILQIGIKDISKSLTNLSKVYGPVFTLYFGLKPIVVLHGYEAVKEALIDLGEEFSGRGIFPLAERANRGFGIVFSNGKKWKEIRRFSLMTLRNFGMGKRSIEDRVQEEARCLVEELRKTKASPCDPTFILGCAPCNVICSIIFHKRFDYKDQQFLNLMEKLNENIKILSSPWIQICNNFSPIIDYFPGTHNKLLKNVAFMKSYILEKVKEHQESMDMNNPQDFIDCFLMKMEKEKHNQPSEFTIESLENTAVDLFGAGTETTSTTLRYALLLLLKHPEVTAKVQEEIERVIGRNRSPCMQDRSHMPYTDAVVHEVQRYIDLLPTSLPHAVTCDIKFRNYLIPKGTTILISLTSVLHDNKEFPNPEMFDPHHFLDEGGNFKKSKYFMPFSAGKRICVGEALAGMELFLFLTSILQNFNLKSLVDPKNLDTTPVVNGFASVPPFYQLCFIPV
Prolyl hydroxylase EGLN3, sequence (Q9H6Z9 whole entry): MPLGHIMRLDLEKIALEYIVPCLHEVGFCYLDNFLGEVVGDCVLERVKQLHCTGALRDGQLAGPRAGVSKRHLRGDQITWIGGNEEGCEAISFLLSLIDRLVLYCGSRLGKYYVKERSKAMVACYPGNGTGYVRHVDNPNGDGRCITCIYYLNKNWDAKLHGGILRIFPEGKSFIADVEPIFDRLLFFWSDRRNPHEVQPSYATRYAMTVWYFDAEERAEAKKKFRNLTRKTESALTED
Cytochrome P450 2C19, sequence (P33261 whole entry): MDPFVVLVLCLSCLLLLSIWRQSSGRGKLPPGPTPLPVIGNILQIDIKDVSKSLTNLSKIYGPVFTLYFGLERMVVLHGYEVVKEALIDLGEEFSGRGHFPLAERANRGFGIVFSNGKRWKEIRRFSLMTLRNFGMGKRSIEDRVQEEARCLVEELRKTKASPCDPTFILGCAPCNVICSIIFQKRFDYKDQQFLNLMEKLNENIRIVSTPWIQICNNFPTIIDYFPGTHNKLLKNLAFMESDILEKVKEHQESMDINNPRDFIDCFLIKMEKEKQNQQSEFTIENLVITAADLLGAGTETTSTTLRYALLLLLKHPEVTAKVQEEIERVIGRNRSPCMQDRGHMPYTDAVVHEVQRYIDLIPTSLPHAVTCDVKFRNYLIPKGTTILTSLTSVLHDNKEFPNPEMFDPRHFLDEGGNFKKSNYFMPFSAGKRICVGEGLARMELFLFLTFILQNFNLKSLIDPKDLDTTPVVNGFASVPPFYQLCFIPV

COc1ccc(C(NC(=O)c2cnc(-c3cccnn3)nc2O)c2ccc(OC)cc2)cc1
Activity [1]: 360 pg/mL | Cmax [2]: 11 µM | Vd [3]: 0.16 L/kg | half-life [4]: 9.3 h | fraction unbound [5]: 0.006 | Vd [6]: 0.12 L/kg | fraction unbound [7]: 0.01 | fraction unbound [8]: 0.005 | IC50 (Prolyl hydroxylase EGLN3): 0.014 µM | IC50 (Cytochrome P450 2C9): > 60 µM | IC50 (Cytochrome P450 2C19): > 60 µM | IC50 (Cytochrome P450 2D6): > 60 µM | IC50 (Cytochrome P450 2C8): 1.6 µM | Drug metabolism [9]: Metabolite_Detected | bioavailability [10]: 6.3% | Cmax [11]: 8.4 µM | clearance [12]: 0.13 mL/min/kg | Vd [13]: 0.13 L/kg | half-life [14]: 11 h | clearance [15]: 0.2 mL/min/kg | clearance [16]: 0.07 mL/min/kg | Drug recovery [17]: 12% | Drug recovery [18]: 39% | Drug recovery [19]: < 10% | Cmax [20]: 6.8 µM | Cmax [21]: 30 µM | Activity [22]: 1 g/dL | Drug metabolism [23]: Metabolite_Detected | Drug metabolism [24]: Metabolite_Detected | inhibition (Mus musculus): Active | IC50 [25]: 18 µM
